Measurements as given in ChEMBL document CHEMBL1138272, “Synthesis, characterization, and receptor interaction profiles of enantiomeric bile acids” (J Med Chem, 2007).
Calls of active or inactive are those of the source. The rule behind the calls is not given here.

Experiments:
[1] = biological target: T1, Bile acid receptor (Homo sapiens) (UniProt Q96RI1); assay: Activation of human FXR expressed in HEK293 cells by GAL4 activation assay; assay type: cell-based
T1 sequence (whole entry): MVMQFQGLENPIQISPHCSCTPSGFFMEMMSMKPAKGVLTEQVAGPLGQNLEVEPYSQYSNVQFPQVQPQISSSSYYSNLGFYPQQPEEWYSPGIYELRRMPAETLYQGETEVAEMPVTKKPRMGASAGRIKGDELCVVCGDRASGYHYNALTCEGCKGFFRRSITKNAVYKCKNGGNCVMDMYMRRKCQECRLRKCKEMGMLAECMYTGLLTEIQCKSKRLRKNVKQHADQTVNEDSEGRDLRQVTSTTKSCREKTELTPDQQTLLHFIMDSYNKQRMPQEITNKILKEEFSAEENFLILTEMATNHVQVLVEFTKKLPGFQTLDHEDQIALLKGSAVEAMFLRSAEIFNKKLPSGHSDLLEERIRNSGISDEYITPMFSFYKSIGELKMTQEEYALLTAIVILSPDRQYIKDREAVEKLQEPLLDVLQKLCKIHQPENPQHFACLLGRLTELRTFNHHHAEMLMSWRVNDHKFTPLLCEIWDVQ
In short: (§1)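 HEK293 cells in DMEM/10% super-stripped FBS, 4.0 × 10^4/well, calcium-phosphate transfected with UAS-luciferase (50 ng), GAL4-hFXR or GAL4-hPXR LBD fusion (15 ng), β-galactosidase (10 ng); ligands (5, 20, 50 µM) added 6-8 h later in delipidated medium, harvested 14-16 h later. Luciferase normalized to β-gal, fold over ethanol vehicle; triplicates.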

[2] = biological target: T2, Nuclear receptor subfamily 1 group I member 2 (Homo sapiens, UniProt O75469); assay: Activation of human PXR expressed in HEK293 cells at 20 uM by GAL4 activation assay relative to control; assay type: cell-based; details: hek293, 20 µM; in short: as §1
T2 sequence (O75469 whole entry): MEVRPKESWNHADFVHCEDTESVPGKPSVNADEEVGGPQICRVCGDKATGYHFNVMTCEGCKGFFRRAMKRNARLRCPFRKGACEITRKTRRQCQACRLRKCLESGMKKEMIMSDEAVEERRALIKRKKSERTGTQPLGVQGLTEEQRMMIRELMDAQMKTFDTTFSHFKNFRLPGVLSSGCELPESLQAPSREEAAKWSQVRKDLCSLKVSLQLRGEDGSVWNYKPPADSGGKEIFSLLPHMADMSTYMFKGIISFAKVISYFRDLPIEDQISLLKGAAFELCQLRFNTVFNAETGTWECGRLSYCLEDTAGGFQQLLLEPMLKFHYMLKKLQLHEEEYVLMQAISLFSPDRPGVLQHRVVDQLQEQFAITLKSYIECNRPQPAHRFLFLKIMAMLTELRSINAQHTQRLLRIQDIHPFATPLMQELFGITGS

[3] = biological target: T2, Nuclear receptor subfamily 1 group I member 2; assay: Activation of human PXR expressed in HEK293 cells at 50 uM by GAL4 activation assay relative to control; assay type: cell-based; details: hek293, 50 µM; in short: as §1
[4] = biological target: T1, Bile acid receptor (Homo sapiens); assay: Activation of human FXR at 50 uM by FXRE TK-luciferase reporter gene assay relative to control
In short: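 HEK293 cells calcium-phosphate cotransfected with full-length hFXR and hRXRα (15 ng each) plus FXREx3-TK-luc reporter (three copies of mouse IBABP IR-1) and β-galactosidase; bile acids 50 µM added in delipidated medium 6-8 h later, harvested 14-16 h later; luciferase normalized to β-gal; N = 3.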

Huh-7 [5] = assay: Activation of BSEP gene expression in human Huh7 cells at 20 uM after 18 hrs by RT-PCR; assay type: functional, cell-based
In short: (§2)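 Huh7 cells seeded 2 × 10^5/well in high-glucose DMEM/10% FBS; next day ligands added in low-glucose DMEM with 5% charcoal-stripped FBS, 18 h. RNA harvested, SYBR green real-time QPCR, ΔΔCt normalized to cyclophilin, fold vs vehicle; N = 3, mean ± SD.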

Huh-7 [6] = assay: Activation of SHP gene expression in human Huh7 cells at 20 uM after 18 hrs by RT-PCR; assay type: functional, cell-based; in short: as §2
Caco-2 [7] = assay: Activation of IBABP gene expression in human Caco-2 cells at 25 uM after 6 days by RT-PCR; assay type: functional, cell-based
In short: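 Caco-2 cells grown in high-glucose DMEM/15% heat-inactivated FBS, medium changed every 3 days; 23 days post-confluence treated with ligands in DMEM with 15% charcoal-stripped FBS for 6 days. SYBR green real-time QPCR, ΔΔCt normalized to cyclophilin, fold vs vehicle; N = 2.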

Huh-7 [8] = assay: Activation of BSEP gene expression in human Huh7 cells at 1 uM after 18 hrs by RT-PCR; assay type: functional, cell-based
In short: (§3)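 Huh7 seeded 2 × 10^5 cells/well in high-glucose DMEM with 10% FBS. Next day, ligands were added in low-glucose DMEM with 5% charcoal-stripped FBS for 18 h. RNA was read by SYBR green real-time QPCR, ΔΔCt normalised to cyclophilin, and expressed as fold over vehicle; N = 3.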

HepG2 [9] = assay: Activation of BSEP gene expression in human HepG2 cells at 1 uM after 18 hrs by RT-PCR; assay type: functional, cell-based
In short: (§4)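 HepG2 seeded 3 × 10^5 cells/well in M199 with 10% FBS, penicillin/streptomycin and 25 mM HEPES. After 24 h, medium was replaced with ligand-containing medium for 18 h. Total RNA was isolated and analysed by SYBR green real-time QPCR (12.5 ng cDNA, 150 nM primers). Values were derived by ΔΔCt against cyclophilin, as fold over vehicle; N = 3.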

Huh-7 [10] = assay: Activation of SHP gene expression in human Huh7 cells at 1 uM after 18 hrs by RT-PCR; assay type: functional, cell-based; in short: as §3
HepG2 [11] = assay: Decrease in CYP7A1 gene expression in human HepG2 cells at 1 uM after 18 hrs by RT-PCR; assay type: functional, cell-based; in short: as §4
Caco-2 [12] = assay: Activation of IBABP gene expression in human Caco-2 cells at 1 uM after 6 days by RT-PCR; assay type: functional, cell-based
In short: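 Caco-2 grown in high-glucose DMEM with 15% heat-inactivated FBS, medium changed every 3 days. Treated 23 days postconfluence for 6 days in medium with 15% charcoal-stripped heat-inactivated FBS. RNA was read by SYBR green real-time QPCR, ΔΔCt normalised to cyclophilin, and expressed relative to vehicle; N = 2.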

HepG2 [13] = assay: Decrease in CYP7A1 gene expression in human HepG2 cells at 25 uM after 18 hrs by RT-PCR; assay type: functional, cell-based
In short: (§5)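 HepG2 cells seeded 3 × 10^5/well in M199 with 10% FBS and 25 mM HEPES; after 24 h, medium replaced with ligand-containing medium, 18 h. Total RNA isolated; real-time QPCR with SYBR green (12.5 ng cDNA, 150 nM primers); ΔΔCt method normalized to cyclophilin, fold change vs vehicle-treated cells; N = 3, mean ± SD.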

[14] = biological target: T3, G-protein coupled bile acid receptor 1 (Homo sapiens) (UniProt Q8TDU6); assay: Activation of TGR5 expressed in HEK293 cells assessed as elevation of cAMP production at 100 uM relative to control; assay type: functional, cell-based
T3 sequence (whole entry): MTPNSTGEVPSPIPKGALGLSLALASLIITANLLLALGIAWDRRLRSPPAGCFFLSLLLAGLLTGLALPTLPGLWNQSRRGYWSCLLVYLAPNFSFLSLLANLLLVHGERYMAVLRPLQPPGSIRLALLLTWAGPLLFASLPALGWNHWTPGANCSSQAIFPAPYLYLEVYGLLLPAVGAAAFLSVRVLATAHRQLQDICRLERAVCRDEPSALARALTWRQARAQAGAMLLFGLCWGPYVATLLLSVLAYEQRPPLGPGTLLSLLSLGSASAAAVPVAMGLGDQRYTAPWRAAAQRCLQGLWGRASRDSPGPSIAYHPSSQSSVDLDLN
In short: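 HEK293 seeded 0.5 × 10^6 cells/well and transfected 24 h later with TGR5 vector or empty vector. After 2 days, cells were exposed 30 min at 37 °C in fresh medium with 0.2 mM IBMX. Intracellular cAMP was measured by kit after lysis and expressed over vehicle; N = 2.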

HepG2 [15] = assay: Activation of SHP gene expression in human HepG2 cells at 10 uM after 18 hrs by RT-PCR; assay type: functional, cell-based; in short: as §5
HepG2 [16] = assay: Activation of BSEP gene expression in human HepG2 cells at 25 uM after 18 hrs by RT-PCR; assay type: functional, cell-based; in short: as §5
HepG2 [17] = assay: Activation of SHP gene expression in human HepG2 cells at 25 uM after 18 hrs by RT-PCR; assay type: functional, cell-based; in short: as §5

Structure (SMILES)	Activity [1]	Activity [2]	Activity [3]	Activity (Huh-7 [5])	Activity (Huh-7 [6])	Activity (Caco-2 [7])	Activity (HepG2 [13])	further results
C[C@H](CCC(=O)O)[C@H]1CC[C@H]2[C@@H]3CC[C@@H]4C[C@H](O)CC[C@]4(C)[C@H]3CC[C@]12C [LITHOCHOLIC ACID]	Dose-dependent effect	Active	Active	Active	Active	inactive		Activity [4]: Active
CC(C)c1onc(-c2c(Cl)cccc2Cl)c1COc1ccc(/C=C/c2cccc(C(=O)O)c2)c(Cl)c1								Activity (Huh-7 [8]): Active; Activity (HepG2 [9]): Active; Activity (Huh-7 [10]): Active; Activity (HepG2 [11]): Active; Activity (Caco-2 [12]): Active
C[C@H](CCC(=O)O)[C@H]1CC[C@H]2[C@@H]3[C@@H](O)C[C@@H]4C[C@H](O)CC[C@]4(C)[C@H]3CC[C@]12C						inactive	Active	
C=C[C@@]1(C)CC(=O)[C@]2(O)[C@@]3(C)[C@@H](O)CCC(C)(C)[C@@H]3[C@H](O)[C@H](OC(C)=O)[C@@]2(C)O1								Fold change [14]: 16.5
C[C@@H](CCC(=O)O)[C@@H]1CC[C@H]2[C@@H]3CC[C@H]4C[C@@H](O)CC[C@@]4(C)[C@H]3CC[C@]21C	Dose-dependent effect	Active	Active	Active	Active	inactive		Activity (HepG2 [15]): Active
C[C@H](CCC(=O)O)[C@H]1CC[C@H]2[C@@H]3[C@H](O)C[C@@H]4C[C@H](O)CC[C@]4(C)[C@H]3CC[C@]12C [CHENODIOL]		Active	Active	Active	Active	Active	Active	Activity (HepG2 [16]): Active; Activity (HepG2 [17]): Active
